Results as given in ChEMBL document CHEMBL1151705, “Novel azalides derived from 16-membered macrolides. Part II: Isolation of the linear 9-formylcarboxylic acid and its sequential macrocyclization with an amino alcohol or an azidoamine” (2008).
In brackets after ≈: the same amount, converted by molar mass.

How the values were obtained:
Format in all cases: functional
Staphylococcus aureus [1] = assay: Antimicrobial activity against drug-susceptible Staphylococcus aureus 3 after 20 hrs by agar dilution method; settings: Staphylococcus aureus, 20 h; read-out: MIC
Summary of the method: (§1)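 Agar dilution MIC. S. aureus seed culture was grown in sensitivity test broth. Cell suspension (about 10⁶ CFU/ml) was inoculated onto sensitivity disk agar with 5% horse blood and incubated at 37 °C for 20 h. MIC was the lowest drug concentration that prevented visible growth.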

Haemophilus influenzae [2] = assay: Antimicrobial activity against drug-susceptible Haemophilus influenzae 4 after 20 hrs by agar dilution method; settings: Haemophilus influenzae, 20 h; read-out: MIC
Summary of the method: (§2)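 Streptococci, H. influenzae and M. catarrhalis were precultured on blood agar plates. Suspensions of about 10⁶ CFU/ml were inoculated onto sensitivity disk agar supplemented with 5% horse blood and incubated at 37 °C for 20 h. MIC was read as the lowest drug concentration with no visible growth.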

Haemophilus influenzae [3] = assay: Antimicrobial activity against drug-susceptible Haemophilus influenzae 1 after 20 hrs by agar dilution method; settings: Haemophilus influenzae, 20 h; read-out: MIC; summary of the method: as §2
Staphylococcus aureus [4] = assay: Antimicrobial activity against Staphylococcus aureus 6 expressing inducible ermB after 20 hrs by agar dilution method; summary of the method: as §1
Streptococcus pyogenes [5] = assay: Antimicrobial activity against Streptococcus pyogenes 3 expressing mefA after 20 hrs by agar dilution method; settings: Streptococcus pyogenes, 20 h; read-out: MIC; summary of the method: as §2
Streptococcus pneumoniae [6] = assay: Antimicrobial activity against Streptococcus pneumoniae 9 expressing mefA after 20 hrs by agar dilution method; settings: Streptococcus pneumoniae, 20 h; read-out: MIC; summary of the method: as §2
Haemophilus influenzae [7] = assay: Antimicrobial activity against drug-susceptible Haemophilus influenzae 3 after 20 hrs by agar dilution method; settings: Haemophilus influenzae, 20 h; read-out: MIC; summary of the method: as §2
Moraxella catarrhalis [8] = assay: Antimicrobial activity against drug-susceptible Moraxella catarrhalis 2 after 20 hrs by agar dilution method; settings: Moraxella catarrhalis, 20 h; read-out: MIC; summary of the method: as §2
Staphylococcus aureus [9] = assay: Antimicrobial activity against drug-susceptible Staphylococcus aureus 2 after 20 hrs by agar dilution method; settings: Staphylococcus aureus, 20 h; read-out: MIC; summary of the method: as §1
Streptococcus pneumoniae [10] = assay: Antimicrobial activity against drug-susceptible Streptococcus pneumoniae 2 after 20 hrs by agar dilution method; settings: Streptococcus pneumoniae, 20 h; read-out: MIC; summary of the method: as §2
Streptococcus pneumoniae [11] = assay: Antimicrobial activity against drug-susceptible Streptococcus pneumoniae DP1 Type1 after 20 hrs by agar dilution method; settings: Streptococcus pneumoniae, 20 h; read-out: MIC; summary of the method: as §2
Streptococcus pyogenes [12] = assay: Antimicrobial activity against drug-susceptible Streptococcus pyogenes 1 after 20 hrs by agar dilution method; summary of the method: as §2
Haemophilus influenzae [13] = assay: Antimicrobial activity against drug-susceptible Haemophilus influenzae 2 after 20 hrs by agar dilution method; settings: Haemophilus influenzae, 20 h; read-out: MIC; summary of the method: as §2
Streptococcus pneumoniae [14] = assay: Antimicrobial activity against Streptococcus pneumoniae 4 constitutively expressing ermB after 20 hrs by agar dilution method; settings: Streptococcus pneumoniae, 20 h; read-out: MIC; summary of the method: as §2
Moraxella catarrhalis [15] = assay: Antimicrobial activity against drug-susceptible Moraxella catarrhalis 1 after 20 hrs by agar dilution method; settings: Moraxella catarrhalis, 20 h; read-out: MIC; summary of the method: as §2
Streptococcus pyogenes [16] = assay: Antimicrobial activity against Streptococcus pyogenes 2 constitutively expressing ermB after 20 hrs by agar dilution method; summary of the method: as §2
Streptococcus pneumoniae [17] = assay: Antimicrobial activity against Streptococcus pneumoniae 7 expressing inducible ermB after 20 hrs by agar dilution method; summary of the method: as §2
Streptococcus pneumoniae [18] = assay: Antimicrobial activity against Streptococcus pneumoniae 10 expressing mefA after 20 hrs by agar dilution method; settings: Streptococcus pneumoniae, 20 h; read-out: MIC; summary of the method: as §2
Streptococcus pneumoniae [19] = assay: Antimicrobial activity against Streptococcus pneumoniae 5 constitutively expressing ermB/mefA after 20 hrs by agar dilution method; settings: Streptococcus pneumoniae, 20 h; read-out: MIC; summary of the method: as §2
Staphylococcus aureus [20] = assay: Antimicrobial activity against Staphylococcus aureus 4 constitutively expressing ermA after 20 hrs by agar dilution method; summary of the method: as §1
Streptococcus pneumoniae [21] = assay: Antimicrobial activity against Streptococcus pneumoniae 6 constitutively expressing ermB after 20 hrs by agar dilution method; settings: Streptococcus pneumoniae, 20 h; read-out: MIC; summary of the method: as §2
Streptococcus pneumoniae [22] = assay: Antimicrobial activity against drug-susceptible Streptococcus pneumoniae 3 after 20 hrs by agar dilution method; settings: Streptococcus pneumoniae, 20 h; read-out: MIC; summary of the method: as §2
Staphylococcus aureus [23] = assay: Antimicrobial activity against drug-susceptible Staphylococcus aureus 209P JC-1 after 20 hrs by agar dilution method; settings: Staphylococcus aureus, 209P, 20 h; read-out: MIC; summary of the method: as §1
Streptococcus pneumoniae [24] = assay: Antimicrobial activity against Streptococcus pneumoniae 8 expressing inducible ermB after 20 hrs by agar dilution method; summary of the method: as §2
Staphylococcus aureus [25] = assay: Antimicrobial activity against Staphylococcus aureus 5 expressing inducible ermB after 20 hrs by agar dilution method; settings: Staphylococcus aureus, 20 h; read-out: MIC; summary of the method: as §1
[26] = Streptococcus pyogenes, 20 h, read-out: MIC
[27] = Streptococcus pneumoniae, 20 h, read-out: MIC

## CCOC(=O)[C@H]1[C@H](C)O[C@@H](O[C@H]2[C@H](N(C)C)[C@@H](O)[C@H](O[C@H]3[C@@H](CC=O)C[C@@H](C)[C@@H](O)CN(C)CC(/C=C/Cc4cncc5ccccc45)CCOC(=O)C[C@@H](OC(=O)CC)[C@@H]3OC)O[C@@H]2C)C[C@@]1(C)O (stereo partly drawn)
Staphylococcus aureus [1]
  MIC: 0.13 µg/mL (≈ 0.132 µM)
Haemophilus influenzae [2]
  MIC: 8 µg/mL (≈ 8.11 µM)
Haemophilus influenzae [3]
  MIC: 32 µg/mL (≈ 32.4 µM)
Staphylococcus aureus [4]
  MIC: 0.25 µg/mL (≈ 0.253 µM)
Streptococcus pyogenes [5]
  MIC: 0.25 µg/mL (≈ 0.253 µM)
Streptococcus pneumoniae [6]
  MIC: 0.015 µg/mL (≈ 0.0152 µM)
Haemophilus influenzae [7]
  MIC: 8 µg/mL (≈ 8.11 µM)
Moraxella catarrhalis [8]
  MIC: 1 µg/mL (≈ 1.01 µM)
Staphylococcus aureus [9]
  MIC: 0.5 µg/mL (≈ 0.507 µM)
Streptococcus pneumoniae [10]
  MIC: 0.03 µg/mL (≈ 0.0304 µM)
Streptococcus pneumoniae [11]
  MIC: 0.015 µg/mL (≈ 0.0152 µM)
Streptococcus pyogenes [12]; [26]
  MIC: 0.03 µg/mL (≈ 0.0304 µM)
Haemophilus influenzae [13]
  MIC: 2 µg/mL (≈ 2.03 µM)
Streptococcus pneumoniae [14]
  MIC: 128 µg/mL (≈ 130 µM)
Moraxella catarrhalis [15]
  MIC: 1 µg/mL (≈ 1.01 µM)
Streptococcus pyogenes [16]
  MIC: > 128 µg/mL
Streptococcus pneumoniae [17]; [27]
  MIC: 8 µg/mL (≈ 8.11 µM)
Streptococcus pneumoniae [18]
  MIC: 0.03 µg/mL (≈ 0.0304 µM)
Streptococcus pneumoniae [19]
  MIC: 128 µg/mL (≈ 130 µM)
Staphylococcus aureus [20]
  MIC: > 128 µg/mL
Streptococcus pneumoniae [21]
  MIC: 128 µg/mL (≈ 130 µM)
Streptococcus pneumoniae [22]
  MIC: 0.015 µg/mL (≈ 0.0152 µM)
Staphylococcus aureus [23]
  MIC: 0.25 µg/mL (≈ 0.253 µM)
Streptococcus pneumoniae [24]; [27]
  MIC: 8 µg/mL (≈ 8.11 µM)
Staphylococcus aureus [25]
  MIC: 0.13 µg/mL (≈ 0.132 µM)

## CCOC(=O)[C@H]1[C@H](C)O[C@@H](O[C@H]2[C@H](N(C)C)[C@@H](O)[C@H](O[C@H]3[C@@H](CC=O)C[C@@H](C)[C@@H](O)CN(C)CC(CCCc4ccnc5ccccc45)CCOC(=O)C[C@@H](OC(=O)CC)[C@@H]3OC)O[C@@H]2C)C[C@@]1(C)O (stereo in doubt; form 1)
Staphylococcus aureus [1]
  MIC: 0.25 µg/mL (≈ 0.253 µM)
Haemophilus influenzae [2]
  MIC: 8 µg/mL (≈ 8.1 µM)
Haemophilus influenzae [3]
  MIC: 32 µg/mL (≈ 32.4 µM)
Staphylococcus aureus [4]
  MIC: 0.5 µg/mL (≈ 0.506 µM)
Streptococcus pyogenes [5]
  MIC: 0.25 µg/mL (≈ 0.253 µM)
Streptococcus pneumoniae [6]
  MIC: 0.03 µg/mL (≈ 0.0304 µM)
Haemophilus influenzae [7]
  MIC: 8 µg/mL (≈ 8.1 µM)
Moraxella catarrhalis [8]
  MIC: 1 µg/mL (≈ 1.01 µM)
Staphylococcus aureus [9]
  MIC: 0.5 µg/mL (≈ 0.506 µM)
Streptococcus pneumoniae [10]
  MIC: 0.03 µg/mL (≈ 0.0304 µM)
Streptococcus pneumoniae [11]
  MIC: 0.015 µg/mL (≈ 0.0152 µM)
Streptococcus pyogenes [12]; [26]
  MIC: 0.06 µg/mL (≈ 0.0607 µM)
Streptococcus pneumoniae [14]
  MIC: > 128 µg/mL
Moraxella catarrhalis [15]
  MIC: 1 µg/mL (≈ 1.01 µM)
Streptococcus pyogenes [16]
  MIC: > 128 µg/mL
Streptococcus pneumoniae [17]; [27]
  MIC: 16 µg/mL (≈ 16.2 µM)
Streptococcus pneumoniae [18]
  MIC: 0.03 µg/mL (≈ 0.0304 µM)
Streptococcus pneumoniae [19]
  MIC: > 128 µg/mL
Staphylococcus aureus [20]
  MIC: > 128 µg/mL
Streptococcus pneumoniae [21]
  MIC: > 128 µg/mL
Streptococcus pneumoniae [22]
  MIC: 0.03 µg/mL (≈ 0.0304 µM)
Staphylococcus aureus [23]
  MIC: 0.25 µg/mL (≈ 0.253 µM)
Streptococcus pneumoniae [24]; [27]
  MIC: 16 µg/mL (≈ 16.2 µM)
Staphylococcus aureus [25]
  MIC: 0.25 µg/mL (≈ 0.253 µM)

## CCOC(=O)[C@H]1[C@H](C)O[C@@H](O[C@H]2[C@H](N(C)C)[C@@H](O)[C@H](O[C@H]3[C@@H](CC=O)C[C@@H](C)[C@@H](O)CN(C)CC(/C=C/Cc4ccnc5ccccc45)CCOC(=O)C[C@@H](OC(=O)CC)[C@@H]3OC)O[C@@H]2C)C[C@@]1(C)O (stereo in doubt; form 1)
Staphylococcus aureus [1]
  MIC: 0.13 µg/mL (≈ 0.132 µM)
Haemophilus influenzae [2]
  MIC: 8 µg/mL (≈ 8.11 µM)
Haemophilus influenzae [3]
  MIC: 16 µg/mL (≈ 16.2 µM)
Staphylococcus aureus [4]
  MIC: 0.25 µg/mL (≈ 0.253 µM)
Streptococcus pyogenes [5]
  MIC: 0.13 µg/mL (≈ 0.132 µM)
Streptococcus pneumoniae [6]
  MIC: 0.03 µg/mL (≈ 0.0304 µM)
Haemophilus influenzae [7]
  MIC: 8 µg/mL (≈ 8.11 µM)
Moraxella catarrhalis [8]
  MIC: 1 µg/mL (≈ 1.01 µM)
Staphylococcus aureus [9]
  MIC: 0.5 µg/mL (≈ 0.507 µM)
Streptococcus pneumoniae [10]
  MIC: 0.03 µg/mL (≈ 0.0304 µM)
Streptococcus pneumoniae [11]
  MIC: 0.015 µg/mL (≈ 0.0152 µM)
Streptococcus pyogenes [12]
  MIC: 0.03 µg/mL (≈ 0.0304 µM)
Streptococcus pneumoniae [14]
  MIC: > 128 µg/mL
Moraxella catarrhalis [15]
  MIC: 1 µg/mL (≈ 1.01 µM)
Streptococcus pyogenes [16]
  MIC: > 128 µg/mL
Streptococcus pneumoniae [17]
  MIC: 8 µg/mL (≈ 8.11 µM)
Streptococcus pneumoniae [18]
  MIC: 0.03 µg/mL (≈ 0.0304 µM)
Streptococcus pneumoniae [19]
  MIC: > 128 µg/mL
Staphylococcus aureus [20]
  MIC: > 128 µg/mL
Streptococcus pneumoniae [21]
  MIC: > 128 µg/mL
Streptococcus pneumoniae [22]
  MIC: 0.03 µg/mL (≈ 0.0304 µM)
Staphylococcus aureus [23]
  MIC: 0.13 µg/mL (≈ 0.132 µM)
Streptococcus pneumoniae [24]
  MIC: 8 µg/mL (≈ 8.11 µM)
Staphylococcus aureus [25]
  MIC: 0.13 µg/mL (≈ 0.132 µM)
